Assay outcomes from PubChem.
Calb FLC = affects C. albicans growth with fluconazole; C. albicans CaCi-2 (fluconazole-resistant clinical isolate) + fluconazole, Alamar Blue growth, 48 h; growth inhibition, % (no concentration beside the values); actives 0.57% (n = 300,000); AID 1979;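 active = growth inhibition above about 58% in most replicates, limit read from the data, passing the limit was not always enough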;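 also: all wells also contain fluconazole at 8 µg/ml as a sub-toxic cotreatment; 0% = median of DMSO wells and 100% = median of geldanamycin control wells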
CSC inhib = cancer stem cell inhibition. cancer stem cell-like cells viability, luminescence. inhibition, % at 7.5 µM. actives 1.1% (n = 300,000). AID 2717; in the data active = inhibition above about 75%; tested in HMLE shEcad cells
Beta cell apopt = blocks beta cell apoptosis. INS-1E cytokine-induced death, ATP luminescence, 48 h; percent of positive-control rescue, neutral wells zero. protection from apoptosis, % (no concentration beside the values). actives 0.8% (n = 300,000). AID 435005;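 active = Every replicate reaches about 75%, or at least half do and their mean reaches it too, limit read from the data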;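 also: 0% = cytokine-treated negative control wells and 100% = positive control rescue; higher means more ATP so stronger rescue from cytokine killing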
NALP3 yeast inh = inhibitors of NALP3 inflammasome in yeast; Yeast reconstituted NLRP3/ASC/caspase-1, beta-gal luminescence, 24 h; inhibition, % at 10 µM; actives 0.39% (n = 330,000);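 active = inhibition of 50% or more; inactive = inhibition below 50%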;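 also: plate controls were induced DMSO wells for no effect and uninduced yeast grown without galactose for full effect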
T cruzi repl = T. cruzi replication inhibition | T. cruzi beta-gal in NIH3T3, luminescence, 90 h | inhibition, % (no concentration beside the values) | actives 1.4% (n = 300,000) | AID 1885;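 active = mean inhibition across valid replicates above about 55%, limit read from the data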;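 also: signal also drops with host cell toxicity which is not excluded here; 0% = plate median of DMSO wells and 100% = zero luminescence signal; higher percent means less beta-gal luminescence so fewer parasites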
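Test system: β-gal T. cruzi (Tulahuen C4) inside NIH/3T3 cells / Quantity: 5,000 cells/well / Measured by: luminescence from GalScreen with 0.05% NP40, read after 60 min / Medium: DMEM plus 2% FBS / Measure: parasite load inhibition, % / Reagent: Tulahuen C4 trypomastigotes, 5000/well / Schedule: co-culture of at least 90 h after 3 h attachment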
Mdm2 MdmX PPI = inhibitors of human Mdm2/MdmX interaction; AID 485346; actives 3% (n = 330,000); SaOS-2 split-luciferase Mdm2/MdmX complementation, luminescence; inhibition, % at 8 µM;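 active = inhibition of at least 50% at 8 µM in the primary screen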
Mdm2-MdmX conf = human Mdm2/MdmX binding inhibition, confirmed | shares compounds with Mdm2 MdmX PPI | luminescent assay | inhibition, % at 8 µM | actives 55% (n = 10,000) | AID 489028; in the data active = inhibition above about 40%
FLuc counter = full-length luciferase inhibition in Mdm2/MdmX counter-screen; shares compounds with Mdm2 MdmX PPI; SaOS-2 full-length luciferase counterscreen, luminescence; inhibition, % at 8 µM; actives 77% (n = 6,200);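 active = mean inhibition at 8 µM reaching about 37%, which flags the compound as non-specific, limit read from the data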;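 also: p53-null SaOS-2 cells with luciferase driven by a doxycycline-inducible promoter; compound on cells about two nights before reading with doxycycline added after day one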
The depositor's hits bear a star. Compounds with a hit are over-represented: about 5.3% of the library has one in this group of screens.

For COc1ccccc1-c1cc(C(=O)Nc2c(F)cc(F)cc2Br)no1 the results were Calb FLC 1, CSC inhib 8, Beta cell apopt 0, NALP3 yeast inh 10, T cruzi repl 12 and Mdm2 MdmX PPI 9.
O=C(O)c1cc2c(ccc3ccccc32)oc1=O was read as Calb FLC 30, CSC inhib 3, NALP3 yeast inh 6, T cruzi repl 14 and Mdm2 MdmX PPI 6.
Screening NCCNc1cc(N2CCCC2)ccc1[N+](=O)[O-] returned Calb FLC 8, CSC inhib -13, Beta cell apopt -1, NALP3 yeast inh 12, T cruzi repl 9 and Mdm2 MdmX PPI 21.
For Cn1cc([N+](=O)[O-])c(C(=O)Nc2ccc(C3CCCCC3)cc2)n1 the results were Calb FLC 37, CSC inhib 117*, Beta cell apopt -15, NALP3 yeast inh 18, T cruzi repl 26, Mdm2 MdmX PPI 59*, Mdm2-MdmX conf 27 and FLuc counter 154*.
`Clc1ccc2ncc(-c3nnnn3-c3ccccc3)c(-c3ccccc3)c2c1` gave Calb FLC 4, CSC inhib 19, Beta cell apopt 7, NALP3 yeast inh 8, T cruzi repl 37, Mdm2 MdmX PPI 56*, Mdm2-MdmX conf 39 and FLuc counter 43*.
For CCOc1ccccc1C(=O)NC(C)c1ccc(-n2ccnc2)cc1 (centres undefined) the results were Calb FLC 4, CSC inhib -2, Beta cell apopt 4, NALP3 yeast inh 5, T cruzi repl -11 and Mdm2 MdmX PPI 16.
For CNC(=O)C1CN(C(=O)c2cccc(S(=O)(=O)N3c4ccccc4CC3C)c2)c2ccccc2O1 (centres undefined) the results were CSC inhib -14, Beta cell apopt -8, NALP3 yeast inh 1 and Mdm2 MdmX PPI -18.
For O=c1c2ccccc2cnn1Cc1n[nH]c(=S)n1-c1ccc(F)cc1 the results were Calb FLC 12, CSC inhib -8, Beta cell apopt -5, NALP3 yeast inh 7, T cruzi repl -14 and Mdm2 MdmX PPI -24.
For CCOC(=O)c1[nH]c(C)c(C(=O)Nc2ccc(C)c(F)c2)c1C the results were Calb FLC 8, CSC inhib 49, Beta cell apopt 4, NALP3 yeast inh 6, T cruzi repl -28 and Mdm2 MdmX PPI 26.
For Cc1ccc(S(=O)(=O)c2ccc([N+](=O)[O-])cn2)cc1 the results were Calb FLC -6, CSC inhib 100*, Beta cell apopt 105*, NALP3 yeast inh -31, T cruzi repl 67*, Mdm2 MdmX PPI 96*, Mdm2-MdmX conf 88* and FLuc counter 52*.
Cc1ccc2nc(NC(=O)c3cc(-c4ccco4)nc4ccccc34)sc2c1 was read as Calb FLC -4, CSC inhib 27, Beta cell apopt 1, NALP3 yeast inh -4, T cruzi repl -7, Mdm2 MdmX PPI 61* and Mdm2-MdmX conf 31.
Screening CCN(CC)CCCNC(=O)c1cc2c(-c3ccc(Cl)cc3)nn(C)c2s1 returned Calb FLC 5, CSC inhib 98*, Beta cell apopt 28, NALP3 yeast inh 17, T cruzi repl 42, Mdm2 MdmX PPI 64* and Mdm2-MdmX conf 21.
COc1cccc(/C=N/Nc2nc(Nc3ccccc3)nc(-n3nc(C)cc3C)n2)c1O was read as Calb FLC 5, CSC inhib 46, Beta cell apopt 135*, NALP3 yeast inh 47, T cruzi repl 45, Mdm2 MdmX PPI 57* and Mdm2-MdmX conf 23.
`CCc1ccc(NC(=O)C2=CC(c3cccs3)=NS(=O)(=O)N2C)cc1` gave Calb FLC -3, CSC inhib -3, Beta cell apopt -8, NALP3 yeast inh 3, T cruzi repl 16, Mdm2 MdmX PPI 72*, Mdm2-MdmX conf 57* and FLuc counter 44*.
